Reference: ChEMBL document CHEMBL3351805, “Giffonins A-I, antioxidant cyclized diarylheptanoids from the leaves of the hazelnut tree (Corylus avellana), source of the Italian PGI product "Nocciola di Giffoni"” (J Nat Prod, 2015)

Experiments:
[1] = system: Plasma; experiment: Antioxidant activity in human plasma assessed as H2O2/Fe2+-induced lipid peroxidation at 10 uM after 30 mins by TBARS assay; type: functional, cell-free
Summary of the method: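 Reaction stopped on ice; TCA/HCl precipitation, centrifugation at 1200g. Supernatant boiled 15 min with thiobarbituric acid in Tris pH 7.0. A532 converted to TBARS via ε = 156 000 M⁻¹ cm⁻¹. Three independent experiments; paired Student's t test.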

[2] = system: Plasma; experiment: Antioxidant activity in human plasma assessed as H2O2-induced lipid peroxidation at 10 uM after 30 mins by TBARS assay; type: functional, cell-free
Summary of the method: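 Fresh plasma from medication-free human donors, incubated 30 min at 37 °C with compound (final 0.1–100 μM; DMSO <0.05% final) plus 2 mM H₂O₂. Stopped on ice, then mixed with an equal volume of cold 20% TCA in 0.6 M HCl and spun. Supernatant heated 15 min with 0.12 M TBA in 0.26 M Tris pH 7.0. TBARS read at 532 nm (ε = 156 000 M⁻¹ cm⁻¹). n=3 independent experiments.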

Row | SMILES | inhibition [1] | inhibition [2]
1 | COc1c2cc(c(OC)c1O)Oc1ccc(cc1)CCC(=O)CC/C=C/2 | 36.8% | 8.1%
2 | COc1c2cc(c(OC)c1O)Oc1ccc(cc1)[C@@H](O)CC(=O)CC/C=C/2 | 7.3% | 2.2%
3 | COc1c2cc(c(OC)c1O)Oc1ccc(cc1)CC[C@@H](O)/C=C/C=C\2 | 35.5% | 37.6%
4 | COc1c(O)cc2cc1Oc1ccc(cc1)CC[C@@H](O)/C=C/C=C\2 | 50.6% | 55.8%
5 | O=C1/C=C/CCc2ccc(O[C@@H]3O[C@H](CO)[C@@H](O)[C@H](O)[C@H]3O)c(c2)-c2cc(ccc2O[C@@H]2OC[C@H](O)[C@H](O)[C@H]2O)CC1 | 18.1% | 12.6%
6 | COc1cc(/C=C/C(=O)CC(=O)/C=C/c2ccc(O)c(OC)c2)ccc1O | 18.6% | 19.2%
7 | COc1c2cc(c(OC)c1O)Oc1ccc(cc1)CCC(=O)C[C@@H](O)/C=C\2 | 12% | 12.1%
8 | COc1c2cc(c(OC)c1O)Oc1ccc(cc1)CC[C@@H](O)CC/C=C\2 | 28.2% | 16.4%
9 | COc1c2cc(c(OC)c1O)Oc1ccc(cc1)CCC(=O)CC/C=C\2 | 63.2% | 64.3%
10 | COc1c2cc(c(OC)c1O)Oc1ccc(cc1)CCCC[C@@H](O)/C=C\2 | 30.8% | 20.8%
